Compound activity from PubChem.
Hits are enriched below; roughly 0.57% of the tested compounds scored in any of these assays.
sEH inh: inhibitors of human soluble epoxide hydrolase; P34913; recombinant human sEH enzymatic activity assay; inhibition, % at 2 µM; hit rate 0.34% among 91,000; AID 707; in the data active = inhibition above about 80%
BAP1 block: human BAP1 deubiquitinase inhibition | hit rate 0.48% among 72,000 | Q92560 | calls only at 20 µM | recombinant BAP1, Ub-AMC hydrolysis fluorescence kinetic; hits give low values;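 active = activity remaining at or below 50% of control, provided the compound also passes the data quality filters; inactive = the rest, including low values that fail the filters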;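 note: 100% = DMSO wells rate and 0% = substrate alone blank rate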
Target sequence (Q92560 whole entry, looked up): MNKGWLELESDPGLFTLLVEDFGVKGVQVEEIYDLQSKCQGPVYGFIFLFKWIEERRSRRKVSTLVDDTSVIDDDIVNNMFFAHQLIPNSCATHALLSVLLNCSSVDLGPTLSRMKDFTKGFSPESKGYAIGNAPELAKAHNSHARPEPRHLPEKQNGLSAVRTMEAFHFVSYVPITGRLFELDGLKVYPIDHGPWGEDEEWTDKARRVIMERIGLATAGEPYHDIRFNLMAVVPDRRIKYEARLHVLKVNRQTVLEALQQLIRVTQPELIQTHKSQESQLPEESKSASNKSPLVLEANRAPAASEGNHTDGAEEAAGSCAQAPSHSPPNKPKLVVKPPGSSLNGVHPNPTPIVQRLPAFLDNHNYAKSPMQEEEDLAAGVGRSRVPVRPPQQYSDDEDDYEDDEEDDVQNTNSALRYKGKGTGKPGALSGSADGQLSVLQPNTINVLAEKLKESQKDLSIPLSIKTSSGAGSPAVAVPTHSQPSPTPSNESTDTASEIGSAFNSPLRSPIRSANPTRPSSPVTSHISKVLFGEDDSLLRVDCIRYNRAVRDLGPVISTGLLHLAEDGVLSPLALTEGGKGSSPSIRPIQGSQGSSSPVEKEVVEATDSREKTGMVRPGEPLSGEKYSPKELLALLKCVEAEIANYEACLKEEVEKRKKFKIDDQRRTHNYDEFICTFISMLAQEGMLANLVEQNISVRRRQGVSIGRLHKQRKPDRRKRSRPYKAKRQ
AP ELISA ortho: alternative pathway complement inhibition, orthogonal assay; Human serum alternative complement pathway, LPS-coated ELISA, C3 deposition; tested in compound mixtures; hit rate 0.08% among 62,000; inhibition, % at 5 µM;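 active = inhibition above 30% in each of the two pooled mixtures holding the compound, so the lower value exceeds 30%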;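 note: 0% = serum in Mg-EGTA without compound and 100% = EDTA serum blank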
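Assay system: human serum alternative complement pathway, C3 deposition on LPS-coated wells; Dosing: 5 µM per compound in ten-compound mixtures; Detection: Anti-C3 ELISA, OD 450 nm; Buffer or medium: Mg2+-EGTA GVB++ buffer containing human serum at 1:15 dilution; Timing: 1 h at 37 °C; Replication: two different pools per compound.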
sEH activator: increases human soluble epoxide hydrolase activity. P34913. purified human sEH enzymatic activity, activator screen. activation, % at 2 µM. hit rate 0.04% among 91,000. AID 717; in the data active = activation above about 37%
Numbers without * were called inactive; i = inactive; . = no result given; + = active, no number.

SMILES	sEH inh	BAP1 block	AP ELISA ortho	sEH activator
O=C(c1ccco1)N1CCC(c2nc(-c3ccc(F)cc3)no2)CC1	-5	i	13	7
O=C(O)CCNC(=O)c1ccc(Br)o1	.	i	12	.
COc1ccc(NC(=O)N2CCC(c3nc(-c4cccs4)no3)CC2)cc1	90*	i	9	-90
CC(=O)Oc1ccc2c3c(c(=O)oc2c1)CCC3	.	i	.	.
O=C(CSc1nc2c(c(=O)n1-c1ccc(Cl)cc1)SCC2)Nc1nccs1	.	.	11	.
O=C(Nc1ccc(Cl)cc1)N1CCC(c2nc(-c3ccccc3Cl)no2)CC1	88*	.	.	-88
COc1cccc(CNC(=O)C2CCC(CNS(=O)(=O)c3cccc4nsnc34)CC2)c1 (stereo not given)	80*	.	.	-80
O=C(Nc1nc2c(s1)COc1ccccc1-2)c1cccs1	-9	i	10	13
O=C(NCc1ccccc1)NC1CCCCC1	58	i	-3	-58
COc1ccc(C2CCCN2C(=O)Nc2ccc(Cl)cc2)cc1OC (stereo not given)	95*	.	.	-95
CCN(CC)S(=O)(=O)c1ccc(C(=O)Nc2nnc(-c3ccc(C)cc3)s2)cc1	.	i	.	.
O=C1Nc2ccc(I)cc2/C1=C/c1cc(Br)c(O)c(Br)c1	.	+	.	.
COc1ccc(C(=O)N2c3ccccc3C(N(C(C)=O)c3ccccc3)CC2C)cc1 (stereo not given)	.	i	.	.
CCCCCCCC/C=C\CCCCCCCC(=O)NCCO	.	i	.	.
CC1=C(C(=O)OCCOc2ccccc2)C2(O)C(=O)c3ccccc3C2(O)N1 (stereo not given)	.	i	.	.
COC(=O)C(NC(=O)C(c1ccccc1)c1ccccc1)C12CC3CC(CC(C3)C1)C2 (stereo not given)	.	i	.	.
CC1CCCCN1C(=O)NC12CC3CC(CC(C3)C1)C2 (stereo not given)	87*	.	.	-88
Cc1ccc(Cn2nnc3c(=O)[nH]c(C4CCN(C(=O)c5cccs5)CC4)nc32)cc1	-4	i	-8	0
CCN(CCCNC(=O)C1CCN(S(=O)(=O)N2CCC3(CC2)OCCO3)CC1)c1ccccc1	90*	i	26	-90
O=C(Nc1ccc2c(c1)nc1n2CCN(C2CCCCC2)C1)NC1CCCCC1	89*	.	.	-89
O=C(NCCC1=CCCCC1)c1ccc(Cl)c(S(=O)(=O)N2CCOCC2)c1	94*	i	18	-94
Cc1cc(NC(=O)CSc2ccc(-c3nc4cc(C)c(C)cc4[nH]3)cn2)no1	77	.	15	-76
CCCCCCCCCCCCC/C=C/C(O)C(N)CO (stereo not given)	.	+	.	.
NC(=O)NCCC1=CCCCC1	0	.	.	1
Cn1c(-c2c(N)n(CCc3ccccc3)c3nc4ccccc4nc23)nc2ccccc21	-3	.	.	2
SMILES	sEH inh	BAP1 block	AP ELISA ortho	sEH activator
O=C1c2ccccc2-c2cc(Cl)nc3ccc(Nc4ccccc4)c1c23	.	i	.	.
C=CCN1C(=O)CSc2ccc(C(=O)NCCC3=CCCCC3)cc21	89*	.	.	-89
CC(C)Cn1c(N(C)C)nc2c1c(=O)[nH]c(=O)n2C	.	i	.	.
O=C(Nc1cccc(C(F)(F)F)c1)N1CCC(c2nc(-c3ccc(F)cc3)no2)CC1	93*	i	-30	-93
CC(C)c1ccc(NC(=O)NC2CCN(CC(=O)Nc3cccc4ccccc34)CC2)cc1	90*	.	.	-89
O=C(Nc1cnn(Cc2ccccc2)c1)NC12CC3CC(CC(C3)C1)C2	92*	.	.	-92
CCn1nc(CC(=O)Nc2ccc(-n3cnnn3)c(C)c2)c2ccccc2c1=O	93*	.	-7	-92
CC(Cc1cccs1)NC(=O)Nc1ccc(Cl)cc1 (stereo not given)	87*	.	.	-86
COCCCNC(=O)CCCn1c(=O)[nH]c2ccccc2c1=O	0	i	21	1
COC(=O)c1ccc2c(=O)n(CCCCCC(=O)NCc3ccc4c(c3)OCO4)c(=O)[nH]c2c1	73	.	.	-73
O=C(O)CCc1nn2c3ccccc3nc2n(CCN2CCCCC2)c1=O	-54	i	-2	57*
CCOC(=O)c1oc2ccccc2c1NC(=O)COc1cccc(OC)c1	-2	i	0	3
COCCNC(=O)CN1CCC(NC(=O)Nc2ccc(C(F)(F)F)cc2)CC1	89*	i	-5	-89
C/C(=N/NC(=O)Cc1cccn1C)c1ccccc1	10	.	.	-11
CCCCOc1cccc(/C=N/NC(=O)c2csc(C)c2C)c1	82*	.	.	-82
COc1ccccc1CNC(=O)c1c(N)n(CCCN2CCOCC2)c2nc3ccccc3nc12	-108	.	.	117*
COC(=O)c1[nH]c2cccc(OC)c2c1NC(=O)CCN1CCN(c2cccc(Cl)c2)CC1	-113	i	13	114*
Oc1ccc(Br)cc1C=Nc1nc(-c2cccc3ccccc23)cs1	.	i	.	.
NNC(=O)c1cnn(Cc2ccccc2)c1N	87*	.	.	-86
CC(Cc1cccs1)NC(=O)Nc1ccc(Cl)c(Cl)c1 (stereo not given)	90*	.	.	-90
O=C(CCCCCn1c(=S)[nH]c2ccccc2c1=O)NCc1ccc2c(c1)OCO2	83*	.	.	-83
O=C(Oc1ccc2ccc(=O)oc2c1)c1cccc([N+](=O)[O-])c1	.	i	.	.
Cc1ccc(C(=O)Nc2ccc(S(=O)(=O)O)c3cc(S(=O)(=O)O)cc(S(=O)(=O)O)c23)cc1NC(=O)c1cccc(NC(=O)Nc2cccc(C(=O)Nc3cc(C(=O)Nc4ccc(S(=O)(=O)O)c5cc(S(=O)(=O)O)cc(S(=O)(=O)O)c45)ccc3C)c2)c1	.	+	.	.
CCOC(=O)C(CC)Sc1nnc2c3cc(C)ccc3n(C)c2n1 (stereo not given)	-13	.	.	17
C/C(=N\NC(=O)Cc1cccn1C)c1cccc2ccccc12	82*	.	.	-82
SMILES	sEH inh	BAP1 block	AP ELISA ortho	sEH activator
COC(=O)c1ccccc1NC(=O)c1cnn2c(C(F)(F)F)cc(-c3ccccc3)nc12	.	i	.	.
CCCCCOC(=O)C1=C(C)N(C)C(=O)NC1c1ccccc1Cl (stereo not given)	.	i	.	.
CC1=C(/C=C/C(C)=C/C=C/C(C)=C/C(=O)Nc2ccc(O)cc2)C(C)(C)CCC1	.	+	.	.
Cc1cc(C(=O)NCC(=O)O)c(C)o1	-14	.	.	8
CC(N=Cc1ccc(O)cc1)C12CC3CC(CC(C3)C1)C2 (stereo not given)	.	i	.	.
O=C(NCCC1=CCCCC1)C1CCN(C(=O)Nc2ccccc2)CC1	36	i	3	-37
O=C(CSc1nc2c(c(=O)n1-c1ccc(Br)cc1)SCC2)Nc1nccs1	-45	i	30	47*
O=C(NCCC(c1ccccc1)c1ccccc1)c1ccc(Br)o1	97*	.	.	-97
O=C(NCCC1=CCCCC1)NC1CCCCC1	94*	i	2	-94
O=CNc1ccc(S(=O)(=O)NCc2ccccc2)cc1	-43	.	.	39*
O=C(NCCC1=CCCCC1)C1CCCN(S(=O)(=O)c2ccccc2)C1 (stereo not given)	84*	i	0	-83
Cc1ccc(C(=O)NCCn2cc(SCC(=O)Nc3cc(C)on3)c3ccccc32)cc1	.	i	32*	.
